Screens from PubChem BioAssay.
APJ ag – agonists of human apelin receptor APJ, primary screen, CHO-K1 cells, PathHunter beta-arrestin, luminescence | P35414 | 0% DMSO wells, 100% apelin | activation, % at 20 µM | hit rate 0.11% among 330,000 | AID 2520, 2010;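 active = activation more than six SD over the plate average, tested at 20 µM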
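Incubation: overnight seeding, 90 min compound at 25 °C, 1 h detection; test system: PathHunter CHO-K1 APJ (AGTRL-1) beta-arrestin reporter cells; amount: 1000 cells/well; doses: one dose, 20 µM compound, 1% DMSO; measured by: beta-gal luminescence; measure: agonist-driven arrestin binding to APJ; benchmarks: negative DMSO alone, positive Apelin-13 at 10 nM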
APJ antagonist – antagonists of human apelin receptor APJ, primary screen, CHO-K1 cells, beta-arrestin complementation, luminescence; P35414; inhibition, % at 20 µM; hit rate 0.32% among 330,000; AID 2521, 2010;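 active = inhibition above about 40% at 20 µM, limit read from the data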;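 note: cells challenged with 10 nM apelin-13 agonist together with compound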
Beta2AR agonist – beta2AR agonists driving receptor internalization, primary screen, cell-based, FAP fluorogen, flow cytometry. Am2.2-beta2AR cells. response, % (no concentration beside the values). hit rate 0.43% among 340,000;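 active = response above a set limit, near 3 SD of response in nonfluorescent compounds, cut at about 42% in these data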
EBI2 block – EBI2 receptor antagonists, beta-arrestin recruitment, primary screen, cell-based, luminescence, 7a,25-OHC stimulation, uHTS; inhibition, % at 5 µM; hit rate 0.81% among 360,000; 7a,25-OHC stimulated; G-protein coupled receptor 183 (Homo sapiens), P32249; in the data active = inhibition above about 38%;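 note: enzyme fragment complementation signal reports receptor beta-arrestin coupling in cells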
CCR6 antagonist – CCR6 receptor antagonists, primary screen, cell-based, CHO-K1, luminescence, beta-arrestin, uHTS; hit rate 0.49% among 340,000; AID 493098, 2011; C-C chemokine receptor type 6 (Homo sapiens), P51684; inhibition, % at 20 µM; CHO-K1 CCR6 PathHunter beta-arrestin, CCL20-stimulated;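 active = compounds whose inhibition of the agonist-driven luminescence signal at 20 µM reaches about 50%, limit read from the data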;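 note: cells stimulated with CCL20 at 14 nM final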
Target sequence (P51684 whole entry, looked up): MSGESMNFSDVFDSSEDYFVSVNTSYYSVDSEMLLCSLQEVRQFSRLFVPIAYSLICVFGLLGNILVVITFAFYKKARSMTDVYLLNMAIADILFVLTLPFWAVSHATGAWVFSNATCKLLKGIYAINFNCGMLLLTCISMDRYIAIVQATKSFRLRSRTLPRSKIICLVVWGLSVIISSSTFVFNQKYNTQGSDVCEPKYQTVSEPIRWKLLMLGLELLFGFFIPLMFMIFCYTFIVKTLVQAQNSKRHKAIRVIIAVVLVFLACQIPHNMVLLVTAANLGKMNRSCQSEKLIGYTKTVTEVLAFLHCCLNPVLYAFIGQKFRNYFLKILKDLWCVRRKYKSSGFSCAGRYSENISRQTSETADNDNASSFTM
CXCR6 block – CXCR6 receptor inhibitors, primary screen, cell-based, beta-arrestin, luminescence, CHO-K1 PathHunter, 1536-well | C-X-C chemokine receptor type 6 (Homo sapiens), O00574 | hit rate 0.36% among 360,000 | inhibition, % at 20 µM; in the data active = inhibition above about 34%, passing the limit was not always enough;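 note: antagonist mode with CXCL16 agonist at 10 nM final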
APJ antag conf – APJ antagonists blocking beta-arrestin recruitment, confirmation, cell-based, luminescence, single concentration, uHTS hits; shares compounds with APJ antagonist; AID 2766, 2010; hit rate 66% among 950; inhibition, % at 20 µM; antagonist mode; in the data active = inhibition above about 50%
Of the large screens only hits and unclear results are named; the others gave an inactive call (follow-up assays come after a bar, where shown). Sampled rows, rich in hits. Any-hit rate of the full collection: about 1.8%.

COc1ccc(C(=O)NC(=S)Nc2nc(-c3ccc(OC)c(Br)c3)cs2)cc1Br	APJ antagonist 43 | APJ antag conf inactive
c1cncc(-c2nc(-c3ccco3)cs2)c1	APJ antagonist 47.0 | APJ antag conf inactive
CCN(CC)c1ccc(C(=O)NC(=S)Nc2cc(S(=O)(=O)N3CCOCC3)ccc2-n2cncn2)cc1	APJ antagonist 41 | APJ antag conf 82
NNc1nc(-c2ccccc2)cc(-c2ccc(Br)cc2)n1	APJ antagonist 73 | APJ antag conf 105
Cc1ccc([C@H]2C[C@H](O)[C@@H](n3cc(-c4ccc(F)cc4)nn3)CN2CC2CCCCC2)cc1	none (no result: APJ ag, APJ antagonist, Beta2AR agonist, CCR6 antagonist)
Cn1c(C(=O)O)c(S(=O)(=O)c2ccc(Cl)cc2)c2ccccc21	none
Oc1c(C=Nc2cccc3cccnc23)sc2ccccc12	APJ antagonist 92 (no result: Beta2AR agonist, EBI2 block, CCR6 antagonist, CXCR6 block) | APJ antag conf 143
COc1ccc(CCn2c(=N)c(C(=O)NC3CCCC3)cc3c(=O)n4cccc(C)c4nc32)cc1	APJ antagonist 46 | APJ antag conf inactive
COc1ccc(S(=O)(=O)NNc2nc(C)cc(C)n2)cc1Br	APJ antagonist 54 | APJ antag conf 52
O=C(Cc1ccccc1)NCC(=O)OCC(=O)c1ccc(Cl)c([N+](=O)[O-])c1	APJ antagonist 89, CCR6 antagonist 91, CXCR6 block 48 | APJ antag conf 144
CC(C)S(=O)(=O)NC(=O)C1(C)CCN1C(=O)Cc1ccccc1 (centres undefined)	none (no result: APJ ag, APJ antagonist, Beta2AR agonist, CCR6 antagonist)
O=C1ON=C(c2ccccc2)/C1=C/c1ccccc1	none
Cc1cccn2c(=O)c3cc(C(=O)NC4CCCCC4)c(=N)n(Cc4ccccc4)c3nc12	APJ antagonist 52 | APJ antag conf inactive
Cc1ccc(C2=NOC(=O)/C2=C\c2ccccc2)cc1	none
Nc1ncc(-c2ccccc2)c(-c2ccc(OCc3ccccc3)cc2O)n1	none
CC(C)NC(=O)C1(C)CCCN1C(=O)c1ccc2c(c1)C(C)(C)CCC2(C)C (centres undefined)	none (no result: APJ ag, APJ antagonist, Beta2AR agonist, CCR6 antagonist)
CCOC(=O)[C@]12CCCC=C1N(Cc1ccc3c(c1)OCO3)C(=O)[C@H](CC(=O)N1CCCCC1)C2	none (no result: APJ ag, APJ antagonist, Beta2AR agonist, CCR6 antagonist)
COc1cc(C(=O)NC(=S)N(CCC#N)Cc2cccnc2)cc(OC)c1OC	none
Cc1ccc(C(=O)NCC(=O)OCC(=O)c2ccc(C)c([N+](=O)[O-])c2)cc1	APJ antagonist 55 | APJ antag conf 60
COc1cc(/C=C2\SC(=O)N(c3cccc(Cl)c3)C2=O)cc([N+](=O)[O-])c1O	APJ antagonist 48, CCR6 antagonist 68 | APJ antag conf 59
Cc1nn(CCC(=O)N2CCN(S(=O)(=O)c3ccccc3)CC2)c(C)c1C	none
Cc1ccc(-n2c(-c3ccco3)nc3c(cnn3-c3ccc(C)cc3)c2=O)cc1	none
CCc1ccccc1C1=CC(=O)C[C@H](c2ccc(OC)cc2)C1	none
O=S1(=O)Nc2c(ccc3cccnc23)-c2ccccc21	APJ antagonist 53, CCR6 antagonist 61, CXCR6 block 42 | APJ antag conf inactive
Cc1cc(C)nc(NNS(=O)(=O)c2ccc(F)c(Cl)c2)n1	APJ antagonist 53 | APJ antag conf 109
O=C(Nc1ccccn1)c1ccc([N+](=O)[O-])o1	none
COc1cc(/C=C2\SC(=S)N(NC(=O)c3cccc(O)c3)C2=O)ccc1O	APJ antagonist 41, CCR6 antagonist 56, CXCR6 block 42 | APJ antag conf 95
COc1ccc(CCNC(=O)c2ccc(CS(=O)(=O)Cc3ccc(C)cc3)o2)cc1OC	none (no result: APJ ag, APJ antagonist, Beta2AR agonist, CCR6 antagonist)
O=C(COC(=O)c1cnccn1)c1cccc([N+](=O)[O-])c1	APJ antagonist 41.9, CCR6 antagonist 52.8 | APJ antag conf 79.4
O=c1oc(-c2ccccc2)cc2ccccc12	none (no result: APJ ag, APJ antagonist, Beta2AR agonist, CCR6 antagonist)
O=C(NNC(=S)Nc1ccccc1)NNC(=S)Nc1ccccc1	APJ antagonist 44.3, CCR6 antagonist 55.6 | APJ antag conf 88.2
COc1ccc(-c2csc(NC(=S)NC(=O)/C=C/c3ccc(C(C)C)cc3)n2)cc1OC	APJ antagonist 41 | APJ antag conf inactive
Cc1cc([N+](=O)[O-])nn1CC(=O)NNC(=S)Nc1ccc([N+](=O)[O-])cc1	APJ antagonist 47 | APJ antag conf 70
O=C1NN(c2cccc(Br)c2)C(=O)/C1=C/c1ccc(-c2cc([N+](=O)[O-])ccc2O)o1	APJ antagonist 61.4, CCR6 antagonist 85.6, CXCR6 block 62.3 (no result: Beta2AR agonist) | APJ antag conf 98.2
CNC(=O)c1nnsc1S(=O)(=O)c1ccc(Cl)cc1	APJ antagonist 47, Beta2AR agonist 49, CCR6 antagonist 77, CXCR6 block 64 | APJ antag conf 70
O=C(NCc1cccs1)C1C(=O)Nc2ccccc2C(=O)N1C1CCCC1 (centres undefined)	none (no result: APJ ag, APJ antagonist, Beta2AR agonist, CCR6 antagonist, CXCR6 block)
Cc1ccc(NC(=O)COC(=O)COc2ccc3ccc(=O)oc3c2)cc1[N+](=O)[O-]	none
C=CCOC(=O)C1=C[C@@H](C2CCCCC2)C[C@@H](OCc2ccc(CO)cc2)O1	none
COc1ccc(-c2ccc(NCCN3CCOCC3)nn2)cc1OC	none
COCCNc1nc(NCc2cccc(OC)c2)c2sc(-c3ccccc3)cc2n1	none (no result: APJ ag, APJ antagonist, Beta2AR agonist, CCR6 antagonist)
NS(=O)(=O)c1ccc(N=Nc2c[nH]c(=O)c(O)c2)cc1	APJ antagonist 52.7, CCR6 antagonist 70.7, CXCR6 block 43.7 | APJ antag conf 89.7
Cc1ccc(CONC(=O)c2cccc(C)c2)cc1	none
Cc1ccc(C)c(NC(=S)N/N=C2/CCCCc3ccccc32)c1	APJ antagonist 46.6 | APJ antag conf 83.7
C=CCSC(=S)Nc1c(C)n(C)n(-c2ccccc2)c1=O	APJ antagonist 46.5 | APJ antag conf inactive
CCOC(=O)C1=C(C)NC(=O)NC1c1c(C)nn(-c2ccccc2)c1Cl (centres undefined)	APJ antagonist 44 | APJ antag conf inactive
O=C(COc1ccc(Cl)cc1Cl)NN1C(=O)C2C3C=CC([C@@H]2C1=O)C31CC1 (some centres undefined)	none
Cc1cc(C)nc(NNS(=O)(=O)c2ccc(Cl)cc2)n1	APJ antagonist 75, CCR6 antagonist 53 | APJ antag conf 113
O=C(NC1CCCC1)C(c1ccccc1)n1c(Cc2cc(F)cc(F)c2)nc2ccccc21 (centres undefined)	none (no result: APJ ag, APJ antagonist, Beta2AR agonist, CCR6 antagonist, CXCR6 block)
O=C(C1CCC1)N1CCN(c2ccc(Cl)cc2)CC1	none
